Two compounds from ChEMBL document CHEMBL1125520, “Improved brain delivery of AZT using a glycosyl phosphotriester prodrug” (1992) can be followed below.

Test [1] deals with Mus musculus. The test can be described thus: In Vivo detection of total AZT in Mice plasma after oral administration of 20 mg/kg after 24 hr. In kind it is functional, organism-based. Set-up: dose 20 mg/kg. Summed up: (§1)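 Male Swiss mice (18–20 g, six weeks old) given the test substance or vehicle ([…]) by gavage as a 3 mM solution (1.5 µmol/mouse). Aortic blood was collected into heparinized tubes at 0.5–48 h and centrifuged at 13000g for 10 min. Plasma was stored at -22 °C and analysed by HPLC. Three mice were used per time point, in triplicate. Values were not corrected for recovery.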

Test [2] concerns Mus musculus. The test can be described thus: In Vivo detection in Mice plasma after oral administration of 20 mg/kg detected in the form of AZT 5`-P after 24 hr. In kind it is functional, organism-based. Further details: dose 20 mg/kg.
For test [3], the system named is Mus musculus. The test can be described thus: In Vivo detection of total AZT in Mice plasma after oral administration of 20 mg/kg after 4 hr. The class given is functional, organism-based. Set-up: dose 20 mg/kg. Put shortly:
as §1

For test [4], the system named is Mus musculus. The test can be described thus: In Vivo detection in Mice plasma after oral administration of 20 mg/kg detected in the form of AZT after 48 hr. The class given is functional, organism-based. Set-up: dose 20 mg/kg.
Test [5] relates to Mus musculus. The test can be described thus: In Vivo detection of total AZT in Mice plasma after oral administration of 20 mg/kg after 2 hr. The class given is functional, organism-based. Set-up: dose 20 mg/kg. Summed up:
as §1

Test [6] deals with Mus musculus. The test can be described thus: In Vivo detection of total AZT in Mice plasma after oral administration of 20 mg/kg after 1 hr. The class given is functional, organism-based. Further details: dose 20 mg/kg. Summed up:
as §1

For test [7], the species on record is Mus musculus. The test can be described thus: In Vitro detection by Gray and Whittaker method for % of internalization by comparing with external nucleoside of 2000 nM/g. The class given is functional. Put shortly:
(§2)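 Crude synaptosomes from three mouse brains were prepared by Gray–Whittaker homogenization in 10% sucrose buffered with 5 mM Tris-HCl, pH 7.4. The 7000g pellet was resuspended and incubated with each nucleoside at 3 mM for 15 min at 37 °C, stopped by cold 10-fold dilution and washed twice. Internal nucleoside was extracted in acetonitrile–water (3:1) and measured by HPLC.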

Test [8] has as its system Mus musculus. The test can be described thus: In Vivo detection of total AZT in Mice plasma after oral administration of 20 mg/kg after 8 hr. In kind it is functional, organism-based. Set-up: dose 20 mg/kg. Put shortly:
as §1

Test [9] relates to Mus musculus. The test can be described thus: In Vivo detection in Mice plasma after oral administration of 20 mg/kg detected in the form of AZT 5`-P after 0.5 hr. The class given is functional, organism-based. Set-up: dose 20 mg/kg.
Test [10] deals with Mus musculus. The test can be described thus: In Vivo detection of total AZT in Mice plasma after oral administration of 20 mg/kg after 0.5 hr. The class given is functional, organism-based. Further details: dose 20 mg/kg. Summed up: as §1
Test [11] concerns Mus musculus. The test can be described thus: In Vivo detection in Mice plasma after oral administration of 20 mg/kg detected in the form of AZT after 2 hr. In kind it is functional, organism-based. Further details: dose 20 mg/kg.
Test [12] relates to Mus musculus. The test can be described thus: In Vivo detection of total AZT in Mice plasma after oral administration of 20 mg/kg after 48 hr. Set-up: dose 20 mg/kg. The class given is functional, organism-based. Put shortly:
as §1

Test [13] concerns Mus musculus. The test can be described thus: In Vivo detection in Mice plasma after oral administration of 20 mg/kg detected in the form of AZT 5`-P after 4 hr. The class given is functional, organism-based. Further details: dose 20 mg/kg.
For test [14], the system named is Mus musculus. The test can be described thus: In Vivo detection in Mice plasma after oral administration of 20 mg/kg detected in the form of AZT 5`-P after 1 hr. In kind it is functional, organism-based. Further details: dose 20 mg/kg.
Test [15] concerns Mus musculus. The test can be described thus: In Vivo detection in Mice plasma after oral administration of 20 mg/kg detected in the form of AZT after 8 hr. Set-up: dose 20 mg/kg. In kind it is functional, organism-based.
For test [16], the system named is Mus musculus. The test can be described thus: In Vivo detection in Mice plasma after oral administration of 20 mg/kg detected in the form of AZT after 1 hr. In kind it is functional, organism-based. Further details: dose 20 mg/kg.
The subject of test [17] is Mus musculus. The test can be described thus: In Vivo detection in Mice plasma after oral administration of 20 mg/kg detected in the form of AZT after 24 hr. In kind it is functional, organism-based. Set-up: dose 20 mg/kg.
Test [18] relates to Mus musculus. The test can be described thus: In Vivo detection in Mice plasma after oral administration of 20 mg/kg detected in the form of AZT 5`-P after 8 hr. The class given is functional, organism-based. Set-up: dose 20 mg/kg.
The subject of test [19] is Mus musculus. The test can be described thus: In Vivo detection in Mice plasma after oral administration of 20 mg/kg detected in the form of AZT 5`-P after 2 hr. Set-up: dose 20 mg/kg. In kind it is functional, organism-based.
The test system of test [20] is Mus musculus. The test can be described thus: In Vivo detection in Mice plasma after oral administration of 20 mg/kg detected in the form of AZT 5`-P after 48 hr. In kind it is functional, organism-based. Set-up: dose 20 mg/kg.
Test [21] deals with Mus musculus. The test can be described thus: In Vivo detection in Mice plasma after oral administration of 20 mg/kg detected in the form of AZT after 4 hr. Set-up: dose 20 mg/kg. The class given is functional, organism-based.
The subject of test [22] is Mus musculus. The test can be described thus: In Vivo detection in Mice plasma after oral administration of 20 mg/kg detected in the form of AZT after 0.5 hr. In kind it is functional, organism-based. Further details: dose 20 mg/kg.
For test [23], the species on record is Mus musculus. The test can be described thus: In Vitro detection by Gray and Whittaker method for the total internal nucleoside. In kind it is functional. Summed up: as §2
Test [24] is filed under the species Mus musculus. The test can be described thus: Concentration of external nucleoside in mouse brain. In kind it is functional. Put shortly: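 Male Swiss mice (6 weeks, 18–20 g) dosed by oral gavage in saline vehicle at 20 mg/kg AZT or molar equivalent (3 mM, 1.5 µmol/mouse). Brains taken 0.5–48 h post-dose, homogenized in acetonitrile–water 3:1, centrifuged, lyophilized and filtered. Analysed by column-switching C18 HPLC with diode-array detection against spiked standards and vehicle controls. Three mice per time point, triplicates; not recovery-corrected.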

Regarding `Cc1cn([C@H]2C[C@H](N=[N+]=[N-])[C@@H](CO)O2)c(=O)[nH]c1=O` [ZIDOVUDINE], the Plasma content in the test with Mus musculus [1] was determined as 0 nM ml-1; in the test with Mus musculus [2] it was 0 nM ml-1; with Mus musculus [3] it was 4.4 nM ml-1; with Mus musculus [4], 0 nM ml-1; in the test on Mus musculus [5], 19.1 nM ml-1; with Mus musculus [6], 43.2 nM ml-1. For the same compound, the Plasma content turned out to be 0 nM ml-1 with Mus musculus [8]; 21.7 nM ml-1 in the test with Mus musculus [9]; 48.3 nM ml-1 in the test with Mus musculus [10]; 6 nM ml-1 in the test with Mus musculus [11]; 0 nM ml-1 in the test on Mus musculus [12]; 0 nM ml-1 in the test with Mus musculus [13]. In addition, the Plasma content with Mus musculus [14] stood at 27.5 nM ml-1; in the test on Mus musculus [15], 0 nM ml-1; with Mus musculus [16], 15.7 nM ml-1; in the test on Mus musculus [17], 0 nM ml-1; with Mus musculus [18], 0 nM ml-1; in the test with Mus musculus [19], 13.1 nM ml-1. The Plasma content amounted to 0 nM ml-1 with Mus musculus [20], 4.4 nM ml-1 in the test on Mus musculus [21] and 26.6 nM ml-1 in the test with Mus musculus [22]. The Internalisation in the test filed under Mus musculus [7] is 0.03%.
On to `Cc1cn([C@H]2C[C@H](N=[N+]=[N-])[C@@H](COP(=O)(O)O)O2)c(=O)[nH]c1=O` [AZIDOTHYMIDINE MONOPHOSPHATE], for which the Brain content in the test filed under Mus musculus [23] turned out to be 1.1 nM/g. This compound also had an Internalisation in the test listed under Mus musculus [7] of 0.06%. Also, the External nucleoside in the test listed under Mus musculus [24] was 2000 nM/g.
